Measured values from ChEMBL document CHEMBL1147738, “Potent and selective mitogen-activated protein kinase kinase (MEK) 1,2 inhibitors. 1. 4-(4-bromo-2-fluorophenylamino)-1- methylpyridin-2(1H)-ones” (J Med Chem, 2006).
Values after ≈ are worked out from the molar mass of the structure shown.

Columns and labels:
Homo sapiens = species: Homo sapiens; details: at 10 µM
[1] = Clearance in presence of human hepatocytes; format: ADME, cell-based, Liver, Hepatocyte
Outline: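 Human hepatocytes (fresh or cryopreserved) diluted to 2 x 10⁶ viable cells/mL in supplemented Krebs-Henseleit buffer pH 7.3, mixed 1:1 with 2 µM compound working solution. Incubated at 37 °C, 5% CO₂, duplicates, one plate per timepoint. Quenched with labetalol internal standard and centrifuged; compound remaining measured by LC-MS/MS (ESI+, MRM).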

[2] = target: Ribosomal protein S6 kinase (P70S6K) (Homo sapiens) (UniProt Q9UBS0+P23443); assay: Inhibition of p70 S6K at 10 uM; format: protein-complex assay
Outline: (§1)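 Kinase panel run at Upstate (Dundee). Each compound was tested at 10 µM against each enzyme and reported as % inhibition.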

[3] = target: T1, Lymphokine-activated killer T-cell-originated protein kinase (Homo sapiens) (UniProt Q96KB5); assay: Inhibition of PBK at 10 uM
T1 sequence (whole entry): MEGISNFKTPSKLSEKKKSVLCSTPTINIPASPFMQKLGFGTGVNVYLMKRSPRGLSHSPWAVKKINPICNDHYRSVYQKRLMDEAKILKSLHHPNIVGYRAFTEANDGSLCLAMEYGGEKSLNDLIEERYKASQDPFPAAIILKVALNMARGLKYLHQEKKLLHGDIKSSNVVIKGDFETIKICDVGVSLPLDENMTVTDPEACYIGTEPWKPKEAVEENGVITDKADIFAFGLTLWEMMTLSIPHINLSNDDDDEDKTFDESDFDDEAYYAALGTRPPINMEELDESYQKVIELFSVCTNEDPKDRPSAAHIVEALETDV
Outline: as §1

[4] = target: Casein kinase II (Homo sapiens) (UniProt P67870+P68400+P19784); assay: Inhibition of CK2 at 10 uM; format: protein-complex assay
Outline: as §1

[5] = target: Mitogen-activated protein kinase 11 (Homo sapiens) (UniProt Q15759); assay: Inhibition of SAPK2b/p38--beta-2 at 10 uM
Mitogen-activated protein kinase 11 (Homo sapiens), sequence (Q15759 whole entry): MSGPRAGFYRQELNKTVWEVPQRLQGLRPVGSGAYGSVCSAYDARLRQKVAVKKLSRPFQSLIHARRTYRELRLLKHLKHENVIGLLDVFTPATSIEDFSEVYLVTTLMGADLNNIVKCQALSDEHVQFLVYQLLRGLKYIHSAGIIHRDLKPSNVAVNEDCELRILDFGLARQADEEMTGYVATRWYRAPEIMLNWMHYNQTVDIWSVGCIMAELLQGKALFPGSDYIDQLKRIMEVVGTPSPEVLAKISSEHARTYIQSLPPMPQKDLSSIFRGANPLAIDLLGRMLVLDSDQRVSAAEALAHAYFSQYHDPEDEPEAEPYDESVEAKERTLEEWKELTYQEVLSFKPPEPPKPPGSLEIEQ
Outline: as §1

[6] = target: Mitogen-activated protein kinase 8 (Homo sapiens) (UniProt P45983); assay: Inhibition of JNK/SAPK1c at 10 uM
Mitogen-activated protein kinase 8 (Homo sapiens), sequence (P45983 whole entry): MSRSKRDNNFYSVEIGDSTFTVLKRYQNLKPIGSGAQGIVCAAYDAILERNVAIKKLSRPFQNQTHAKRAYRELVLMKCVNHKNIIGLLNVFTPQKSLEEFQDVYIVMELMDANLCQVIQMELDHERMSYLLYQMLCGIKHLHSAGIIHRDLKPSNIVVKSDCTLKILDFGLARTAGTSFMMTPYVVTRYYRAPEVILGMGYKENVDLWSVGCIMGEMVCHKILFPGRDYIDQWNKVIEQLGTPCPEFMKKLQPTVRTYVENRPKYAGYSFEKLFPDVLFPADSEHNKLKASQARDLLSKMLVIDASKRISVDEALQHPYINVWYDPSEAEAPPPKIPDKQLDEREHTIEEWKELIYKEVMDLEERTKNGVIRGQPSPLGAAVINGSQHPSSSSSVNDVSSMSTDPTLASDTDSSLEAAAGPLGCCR
Outline: as §1

[7] = target: Glycogen synthase kinase-3 beta (Homo sapiens) (UniProt P49841); assay: Inhibition of GSK3b at 10 uM
Glycogen synthase kinase-3 beta (Homo sapiens), sequence (P49841 whole entry, looked up): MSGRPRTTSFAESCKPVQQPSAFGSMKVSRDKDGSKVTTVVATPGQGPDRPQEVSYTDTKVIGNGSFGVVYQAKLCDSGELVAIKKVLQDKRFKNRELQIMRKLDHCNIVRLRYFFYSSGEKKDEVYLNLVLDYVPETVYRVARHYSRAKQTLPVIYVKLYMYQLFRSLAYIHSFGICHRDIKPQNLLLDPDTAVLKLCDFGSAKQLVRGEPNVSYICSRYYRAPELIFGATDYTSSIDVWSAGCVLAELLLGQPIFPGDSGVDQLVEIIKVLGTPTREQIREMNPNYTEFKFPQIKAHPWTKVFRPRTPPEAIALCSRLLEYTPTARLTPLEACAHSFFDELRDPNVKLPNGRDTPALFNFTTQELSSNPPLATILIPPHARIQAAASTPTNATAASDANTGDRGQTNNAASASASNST
Outline: as §1

[8] = Oral bioavailability in rat; format: ADME, organism-based; details: Sprague-Dawley, in vivo
Outline: (§2)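 Male Sprague Dawley rats (6-10 weeks) received IV 1 mg/kg (10% DMSO/90% saline) and PO 10 mg/kg (1% CMC/0.5% Tween 80). Serial tail-vein plasma was taken up to 24 h (IV) or 72 h (PO) and analysed by LC/MS/MS (9 ng/mL to 20 µg/mL). Parameters were calculated non-compartmentally.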

[9] = target: Ribosomal protein S6 kinase alpha-1 (Homo sapiens) (UniProt Q15418); assay: Inhibition of MAPKAP-K1a at 10 uM
Ribosomal protein S6 kinase alpha-1 (Homo sapiens), sequence (Q15418 whole entry): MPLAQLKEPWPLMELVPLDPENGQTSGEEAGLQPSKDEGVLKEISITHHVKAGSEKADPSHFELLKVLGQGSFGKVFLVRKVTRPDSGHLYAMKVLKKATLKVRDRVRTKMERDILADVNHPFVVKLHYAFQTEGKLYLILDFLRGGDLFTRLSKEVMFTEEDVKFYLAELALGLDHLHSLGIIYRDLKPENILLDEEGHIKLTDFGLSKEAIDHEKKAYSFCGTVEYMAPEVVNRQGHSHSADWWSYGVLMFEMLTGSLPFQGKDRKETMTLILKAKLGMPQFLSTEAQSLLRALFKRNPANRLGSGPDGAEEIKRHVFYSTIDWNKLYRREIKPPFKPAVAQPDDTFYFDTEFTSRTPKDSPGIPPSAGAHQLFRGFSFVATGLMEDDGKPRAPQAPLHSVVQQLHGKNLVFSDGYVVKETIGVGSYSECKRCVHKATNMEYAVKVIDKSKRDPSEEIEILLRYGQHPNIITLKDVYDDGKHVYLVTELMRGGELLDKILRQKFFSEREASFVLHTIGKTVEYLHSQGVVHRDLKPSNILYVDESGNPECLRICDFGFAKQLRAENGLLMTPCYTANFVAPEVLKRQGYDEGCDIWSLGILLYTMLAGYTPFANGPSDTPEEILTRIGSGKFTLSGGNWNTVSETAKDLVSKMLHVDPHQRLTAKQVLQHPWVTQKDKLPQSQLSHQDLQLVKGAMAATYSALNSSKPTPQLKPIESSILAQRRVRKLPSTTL
Outline: as §1

[10] = target: cAMP-dependent protein kinase (PKA) (Homo sapiens) (UniProt P22694+P17612+P22612); assay: Inhibition of PKA at 10 uM; format: protein assay
Outline: as §1

[11] = target: RAC-alpha serine/threonine-protein kinase (Homo sapiens) (UniProt P31749); assay: Inhibition of PKBa at 10 uM
RAC-alpha serine/threonine-protein kinase (Homo sapiens), sequence (P31749 whole entry): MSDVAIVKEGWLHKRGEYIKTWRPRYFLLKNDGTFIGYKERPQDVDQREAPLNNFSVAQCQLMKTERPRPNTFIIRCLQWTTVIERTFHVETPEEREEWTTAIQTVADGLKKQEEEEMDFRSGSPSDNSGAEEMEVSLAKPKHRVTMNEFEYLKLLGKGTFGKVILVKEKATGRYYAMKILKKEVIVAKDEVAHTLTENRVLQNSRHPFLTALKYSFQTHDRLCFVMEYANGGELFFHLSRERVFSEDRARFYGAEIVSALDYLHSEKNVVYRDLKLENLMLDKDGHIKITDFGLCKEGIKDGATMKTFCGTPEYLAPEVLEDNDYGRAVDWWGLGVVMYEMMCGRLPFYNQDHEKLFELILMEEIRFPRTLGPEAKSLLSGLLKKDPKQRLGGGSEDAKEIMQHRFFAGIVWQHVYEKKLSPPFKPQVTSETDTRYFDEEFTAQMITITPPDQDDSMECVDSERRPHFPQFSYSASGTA
Outline: as §1

[12] = target: Cyclin-dependent kinase 2/cyclin A (Homo sapiens) (UniProt P24941+P20248+P78396); assay: Inhibition of CDK2/cyclin A at 10 uM; format: protein-complex assay
Outline: as §1

[13] = Aqueous solubility at pH 6.5; format: physicochemical
Outline: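 Thermodynamic shake-flask method: crystalline solid (0.5 mg, crystallinity confirmed by polarizing microscopy) in 0.5 mL 10 mM potassium phosphate, pH 6.5, swirled 24 h at room temperature. Filtered aliquots were quantified by HPLC-PDA against a calibration curve.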

[14] = target: T2, MAP kinase-activated protein kinase 5 (Homo sapiens) (UniProt Q8IW41); assay: Inhibition of PRAK at 10 uM
T2 sequence (whole entry): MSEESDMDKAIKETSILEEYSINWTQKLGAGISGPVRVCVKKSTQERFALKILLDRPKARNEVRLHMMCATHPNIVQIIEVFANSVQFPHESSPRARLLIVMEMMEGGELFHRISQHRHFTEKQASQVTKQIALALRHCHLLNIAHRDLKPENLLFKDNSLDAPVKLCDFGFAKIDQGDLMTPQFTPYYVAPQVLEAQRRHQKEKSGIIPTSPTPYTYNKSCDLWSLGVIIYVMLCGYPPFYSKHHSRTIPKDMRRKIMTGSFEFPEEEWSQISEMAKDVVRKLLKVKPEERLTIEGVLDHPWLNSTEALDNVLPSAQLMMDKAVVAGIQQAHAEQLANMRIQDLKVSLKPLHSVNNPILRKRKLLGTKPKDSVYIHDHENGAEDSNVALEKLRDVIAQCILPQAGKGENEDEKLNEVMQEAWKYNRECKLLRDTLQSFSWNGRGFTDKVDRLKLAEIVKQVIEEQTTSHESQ
Outline: as §1

Rattus norvegicus = assay: AUC in rat at 10 mg/kg, po; format: ADME, organism-based, Sprague-Dawley, Plasma; parameters: dose 10 mg/kg, route oral; details: in vivo
Outline: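 Male Sprague Dawley rats (6-10 weeks) were given 10 mg/kg by oral gavage (2 mg/mL in 1% CMC/0.5% Tween 80, 5 mL/kg). Tail-vein EDTA blood was drawn at 15 and 30 min and 1, 2, 4, 8, 12, 24, 48, 72 h. Plasma was quantified by LC/MS/MS after methanol precipitation. Parameters came from non-compartmental analysis.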

[15] = target: Protein kinase C alpha type (Homo sapiens) (UniProt P17252); assay: Inhibition of PKCa at 10 uM
Outline: as §1

[16] = Volume of distribution in rat; format: ADME, organism-based; details: Sprague-Dawley, in vivo, read-out: Vdss
Outline: as §2

[17] = target: Mitogen-activated protein kinase 14 (Homo sapiens) (UniProt Q16539); assay: Inhibition of SAPK2a/p38 at 10 uM
Mitogen-activated protein kinase 14 (Homo sapiens), sequence (Q16539 whole entry): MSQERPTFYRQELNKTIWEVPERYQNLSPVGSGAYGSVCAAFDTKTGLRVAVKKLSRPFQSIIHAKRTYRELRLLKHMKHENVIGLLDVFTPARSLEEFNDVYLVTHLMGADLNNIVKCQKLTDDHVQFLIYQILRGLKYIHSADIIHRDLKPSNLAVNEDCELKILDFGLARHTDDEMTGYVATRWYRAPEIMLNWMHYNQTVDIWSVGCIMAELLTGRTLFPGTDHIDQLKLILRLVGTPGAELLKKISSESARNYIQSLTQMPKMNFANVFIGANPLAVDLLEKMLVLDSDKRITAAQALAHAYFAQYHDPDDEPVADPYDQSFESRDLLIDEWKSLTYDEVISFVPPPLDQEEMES
Outline: as §1

[18] = target: Mitogen-activated protein kinase 1 (Homo sapiens) (UniProt P28482); assay: Inhibition of MAPK2/ERK2 at 10 uM
Outline: as §1

[19] = target: Rho-associated protein kinase 2 (Homo sapiens) (UniProt O75116); assay: Inhibition of ROCK 2 at 10 uM
Rho-associated protein kinase 2 (Homo sapiens), sequence (O75116 whole entry, looked up): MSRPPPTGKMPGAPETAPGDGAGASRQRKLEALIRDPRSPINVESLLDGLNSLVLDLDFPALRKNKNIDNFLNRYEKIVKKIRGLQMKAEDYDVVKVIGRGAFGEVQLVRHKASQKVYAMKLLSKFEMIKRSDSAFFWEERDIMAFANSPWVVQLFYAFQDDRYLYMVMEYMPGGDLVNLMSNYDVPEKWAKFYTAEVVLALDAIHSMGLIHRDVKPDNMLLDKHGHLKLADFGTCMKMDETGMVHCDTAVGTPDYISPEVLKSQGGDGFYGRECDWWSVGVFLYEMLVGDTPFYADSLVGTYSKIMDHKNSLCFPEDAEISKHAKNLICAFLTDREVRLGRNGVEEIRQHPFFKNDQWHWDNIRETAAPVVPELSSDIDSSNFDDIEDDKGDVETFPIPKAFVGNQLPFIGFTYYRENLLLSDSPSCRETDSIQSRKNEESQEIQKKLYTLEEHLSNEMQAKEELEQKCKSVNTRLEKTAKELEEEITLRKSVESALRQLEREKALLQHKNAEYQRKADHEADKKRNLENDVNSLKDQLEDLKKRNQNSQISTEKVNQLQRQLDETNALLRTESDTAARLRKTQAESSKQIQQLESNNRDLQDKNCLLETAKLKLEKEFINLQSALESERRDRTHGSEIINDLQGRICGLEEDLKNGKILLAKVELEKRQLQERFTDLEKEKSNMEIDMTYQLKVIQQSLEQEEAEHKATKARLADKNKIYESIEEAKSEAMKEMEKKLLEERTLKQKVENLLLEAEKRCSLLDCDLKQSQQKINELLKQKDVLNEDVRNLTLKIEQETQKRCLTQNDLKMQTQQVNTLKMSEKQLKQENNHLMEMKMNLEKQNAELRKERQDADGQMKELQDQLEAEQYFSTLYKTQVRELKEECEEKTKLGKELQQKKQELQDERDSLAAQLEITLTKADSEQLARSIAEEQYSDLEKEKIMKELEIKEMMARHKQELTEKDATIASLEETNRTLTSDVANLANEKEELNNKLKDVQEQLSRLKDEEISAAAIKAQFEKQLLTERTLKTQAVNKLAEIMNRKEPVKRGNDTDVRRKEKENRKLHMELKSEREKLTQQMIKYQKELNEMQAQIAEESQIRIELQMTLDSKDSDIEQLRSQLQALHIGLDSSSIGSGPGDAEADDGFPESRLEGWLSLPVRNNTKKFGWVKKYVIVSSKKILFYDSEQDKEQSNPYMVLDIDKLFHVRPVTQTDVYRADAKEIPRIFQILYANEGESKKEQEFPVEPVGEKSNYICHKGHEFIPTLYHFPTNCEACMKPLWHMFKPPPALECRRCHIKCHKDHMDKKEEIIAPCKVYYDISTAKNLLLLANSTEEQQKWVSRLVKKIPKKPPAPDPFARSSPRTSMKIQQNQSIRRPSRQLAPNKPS
Outline: as §1

[20] = Half life in rat at 1 mg/kg, iv; format: ADME, organism-based; parameters: dose 1 mg/kg, route intravenous; details: Sprague-Dawley, in vivo
Outline: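 Male Sprague Dawley rats (6-10 weeks), fed ad lib, dosed IV at 1 mg/kg (1 mg/mL in 10% DMSO/90% normal saline, 1 mL/kg). Tail-vein EDTA blood sampled 1, 5, 15, 30 min and 1, 2, 4, 8, 12, 24 h. Plasma analysed by LC/MS/MS after methanol protein precipitation, range 9 ng/mL to 20 µg/mL. Parameters derived by non-compartmental analysis.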

[21] = target: MAP kinase-activated protein kinase 2 (Homo sapiens) (UniProt P49137); assay: Inhibition of MAPKAP-K2 at 10 uM
Outline: as §1

[22] = target: AMP-activated protein kinase, AMPK (Homo sapiens) (UniProt P54646+O43741+P54619+Q9UGJ0+Q9Y478+Q13131+Q9UGI9); assay: Inhibition of AMPK at 10 uM; format: protein-complex assay
Outline: as §1

[23] = target: Dual specificity tyrosine-phosphorylation-regulated kinase 1A (Homo sapiens) (UniProt Q13627); assay: Inhibition of DYRK1a at 10 uM
Outline: as §1

Row | Structure (SMILES) | inhibition (Homo sapiens) [%] | CLhep predicted [1] [L/h/kg] | inhibition [2] [%] | inhibition [3] [%] | inhibition [4] [%] | inhibition [5] [%] | inhibition [6] [%] | inhibition [7] [%] | bioavailability [8] [%] | inhibition [9] [%] | inhibition [10] [%] | inhibition [11] [%] | inhibition [12] [%] | solubility [13] [mg/mL] | inhibition [14] [%] | AUC (Rattus norvegicus) [µg·h/mL] | inhibition [15] [%] | Vd [16] [L/kg] | inhibition [17] [%] | inhibition [18] [%] | also measured
1 | CCONC(=O)c1cn(C)c(=O)c(C)c1Nc1ccc(Br)cc1F | -3 | 0.3 | -1 | 3 | 4 | 13 | 23 | 15 | 80 | 3 | -1 | 6 | 20 | 0.06 (≈ 151 µM) | 18 | 75 | 7 | 0.4 | -3 | 6 | inhibition [19]: 13%; half-life [20]: 2.5 h; inhibition [21]: 14%; inhibition [22]: 2%; inhibition [23]: 15%
2 | Cc1c(Nc2ccc(Br)cc2F)c(C(=O)NOCCO)cn(C)c1=O | -7 | 0.36 | 18 | -8 | -1 | 16 | 23 | 17 | 53 | -9 | 15 | -4 | 9 | 0.45 (≈ 1090 µM) | 16 | 12 | -3 | 1.1 | 20 | 6 | inhibition [19]: 13%; half-life [20]: 1.6 h; inhibition [21]: 8%; inhibition [22]: 19%; inhibition [23]: 10%
3 | CONC(=O)c1cn(C)c(=O)c(C)c1Nc1ccc(Br)cc1F | -9 | 0.3 | -2 | -4 | -4 | 5 | 7 | 12 | 73 | -8 | -7 | 12 | 8 | 0.2 (≈ 521 µM) | 9 | 88.3 | 0 | 0.4 | 3 | -9 | inhibition [19]: 10%; half-life [20]: 3.5 h; inhibition [21]: 1%; inhibition [22]: -4%; inhibition [23]: 2%
